Sampled rows, rich in hits. Any-hit rate of the full collection: about 0.95%.
p97 ATPase inh = human p97 ATPase inhibition; recombinant p97 ATPase, Kinase-Glo ATP luminescence, 3 h; P55072; hit rate 0.42% among 220,000; inhibition, % at 8 µM; AID 1481; in the data active = inhibition above about 15%
Target sequence (P55072 whole entry, looked up): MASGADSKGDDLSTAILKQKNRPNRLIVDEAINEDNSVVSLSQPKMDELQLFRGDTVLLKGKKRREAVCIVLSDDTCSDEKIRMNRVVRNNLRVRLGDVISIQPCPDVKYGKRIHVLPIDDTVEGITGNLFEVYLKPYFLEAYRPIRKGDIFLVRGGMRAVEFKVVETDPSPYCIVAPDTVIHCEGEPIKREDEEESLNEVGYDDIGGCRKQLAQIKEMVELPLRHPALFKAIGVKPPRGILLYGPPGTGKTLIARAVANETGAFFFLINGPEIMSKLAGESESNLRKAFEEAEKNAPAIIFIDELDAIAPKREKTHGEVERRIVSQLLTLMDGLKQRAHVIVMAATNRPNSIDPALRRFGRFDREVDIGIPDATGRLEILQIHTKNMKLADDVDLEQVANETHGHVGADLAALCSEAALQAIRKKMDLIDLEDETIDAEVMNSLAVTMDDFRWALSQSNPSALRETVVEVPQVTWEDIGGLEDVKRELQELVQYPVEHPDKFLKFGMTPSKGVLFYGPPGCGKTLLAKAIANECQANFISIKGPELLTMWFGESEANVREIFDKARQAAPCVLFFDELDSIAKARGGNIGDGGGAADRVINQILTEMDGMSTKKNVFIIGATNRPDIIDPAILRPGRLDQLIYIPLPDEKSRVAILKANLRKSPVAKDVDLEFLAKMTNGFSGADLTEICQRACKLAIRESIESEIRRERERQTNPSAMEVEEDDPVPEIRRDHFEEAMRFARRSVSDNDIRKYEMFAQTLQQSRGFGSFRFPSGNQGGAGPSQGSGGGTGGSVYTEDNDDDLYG
Diaphorase inh = inhibits diaphorase or chemically oxidizes, flagging diaphorase assay artifacts | diaphorase resazurin-to-resorufin fluorescence, NADH, 16 min; bacterial (C. kluyveri) enzyme, not human | inhibition, % at 20 µM | hit rate 0.69% among 190,000;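 active = primary screen inhibition at 20 µM above a set limit, cut at about 50% in these data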
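Test system: bacterial diaphorase enzyme (C. kluyveri); Quantity: 0.14 U/mL diaphorase, enzyme working solution; Times: reaction incubation of 16 min at room temperature; Measured by: fluorescence of resorufin formed from resazurin, Ex 544/Em 590 nm; Benchmarks: positive control minus NADH, DMSO neutral control.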
G6PDH CS = counter-screen for G6PDH assay hits: L. mesenteroides G6PDH inhibition. Purified L. mesenteroides G6PDH, diaphorase/resazurin coupled fluorescence, 45 min. inhibition, % at 5 µM. hit rate 0.12% among 200,000. AID 1020; in the data active = inhibition above about 50%
HKDC1 inh = blocks human hexokinase HKDC1 activity. inhibition, % at 20 µM. Q2TB90. hit rate 0.16% among 340,000. recombinant HKDC1, G6PDH/diaphorase resazurin coupled fluorescence. AID 493160;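 active = inhibition above about 35% when tested at 20 µM, limit read from the data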
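Test system: HK5 enzyme. Quantity: 5 µg/mL HK5 final. Reagent: glucose and ATP substrates. Schedule: 90 min reaction incubation at room temperature, dark. Technique: resazurin-to-resorufin fluorescence via G6PDH and diaphorase coupling, 525/613 nm. Control set: DMSO wells with and without enzyme mix.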
SUMO HTRF inh = SUMOylation inhibition; hit rate 0.36% among 290,000; P63279; inhibition, % at 35 µM; HTRF SUMOylation assay, SAE1/SAE2 + UBC9, in vitro; AID 2006; in the data active = inhibition above about 50%, passing the limit was not always enough
HKDC1 act conf2 = HKDC1 (human) activation, single-dose confirmed. AID 504708. hit rate 14% among 740. recombinant HKDC1, G6PDH/diaphorase resazurin fluorescence; hits give low values. inhibition, % at 20 µM. shares compounds with HKDC1 inh;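 active = inhibition at or below a set negative limit, negative inhibition meaning the enzyme was activated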
Numbers stand for hits; n = inactive; x = not tested or not shown.

SMILES | p97 ATPase inh | Diaphorase inh | G6PDH CS | HKDC1 inh | SUMO HTRF inh | HKDC1 act conf2
O=C1CSC(=S)N1c1ccc(F)c(Cl)c1 | x | x | x | n | n | x
O=C(/C=C/c1cccs1)Nc1scc(-c2ccccc2)c1C(=O)O | n | n | n | 81 | x | n
Cc1cc2nnc(SCC(=O)Nc3cc(S(=O)(=O)N4CCOCC4)ccc3Cl)n2c2ccccc12 | n | n | n | 48 | n | n
Cc1nnc(N2C(=O)C(=O)/C(=C(\O)c3ccc4c(c3)CC(C)O4)C2c2ccccc2)s1 (centres undefined) | x | x | x | n | n | x
c1ccc(Nc2cc(Nc3ccccc3)[nH]n2)cc1 | n | n | n | n | n | n
Cc1ccc(-n2c3nc(=O)[nH]c(=O)c-3cc3cc([N+](=O)[O-])ccc32)cc1 | n | 74 | n | 49 | n | n
COc1ccc(OC)c(S(=O)(=O)CC(O)CS(=O)(=O)c2ccccc2)c1 (centres undefined) | x | x | x | n | n | x
C=CCN(CC(=O)c1sc(C(=O)OCC)nc1C)c1cccc(Br)c1 | x | x | x | n | x | x
O=C(CN(C(=O)CNC(=O)c1cccs1)c1ccccc1F)NC1CCCC1 | x | x | x | n | n | x
COc1cccc(OCCNC(=O)c2cc(OC)c(OC)c(OC)c2)c1 | x | x | x | n | n | x
Cc1c(/C=N\NC(=O)c2ccc(F)cc2)cnn1C | n | n | n | n | n | x
Cc1nnc(SC(=O)N2c3ccccc3Sc3ccccc32)s1 | n | n | n | n | n | n
O=C1OC(c2ccccc2)=N/C1=C/c1cccc(OC(=O)c2cccs2)c1 | n | x | x | 39 | x | n
S=C(NCc1ccccn1)NN=Cc1ccccn1 | x | x | x | n | x | -45
COCc1ccc(O)c2ncccc12 | n | n | n | n | n | x
Cc1cc(=O)[nH]c(SCC(=O)c2ccc(F)c(C)c2)n1 | x | x | x | n | n | x
Cc1c(C(=O)c2ccc(Cl)c([N+](=O)[O-])c2)c2ccccn2c1CCC#N | n | n | n | n | n | x
Cn1nccc1C(=O)N1CCN(c2cccc(Cl)c2)CC1 | x | x | x | 39 | n | n
COc1ccccc1CNS(=O)(=O)c1ccc(-n2cnnn2)c(OC)c1 | x | x | x | n | n | x
COc1ccc(NC(=O)c2cc(S(=O)(=O)N3CCCCC3)ccc2C)cc1S(=O)(=O)N1CCOCC1 | x | x | x | n | x | x
Cc1ccccc1S(=O)(=O)c1c(C)cc(C)n(CC(C)C)c1=O | n | n | n | 71 | n | n
CN(C)/C=C1/Sc2ccccc2C1=O | n | n | n | n | n | x
Cc1ccc(NC2=CC(=O)C(=O)c3ccccc32)cc1 | n | n | n | n | n | x
COc1cc(NC(=O)c2cnc(N)s2)cc(C(=O)Nc2cccc(C(F)(F)F)c2)c1 | x | x | x | 59 | x | n
COC1=C(OC)C(=O)C(Sc2ccc3ccccc3c2)=CC1=O | x | x | x | 71 | x | n
SMILES | p97 ATPase inh | Diaphorase inh | G6PDH CS | HKDC1 inh | SUMO HTRF inh | HKDC1 act conf2
CCOC(=O)c1c(C)[nH]c(C2=NNC(=Nc3ccccc3)SC2)c1C | n | n | n | n | n | -141
Cc1cc(C2=NNC(=Nc3ccc(S(=O)(=O)N4CCOCC4)cc3)SC2)c(C)n1C | n | x | x | n | n | -47
CCc1c(C)c(C#N)c2nc3ccccc3n2c1NC | x | x | x | n | n | -43
CCOC(=O)c1c(C)[nH]c(C2=NNC(=Nc3ccc(OCC)cc3)SC2)c1C | n | n | n | n | n | -122
O=C(NCC(=O)N(c1cccnc1)C(C(=O)NC1CCCCC1)c1ccccc1F)c1ccco1 (centres undefined) | x | x | x | n | n | x
O=C1C=C(N2CCCCC2)c2ccccc2C1=O | x | x | x | 81 | x | n
CC1=Nc2nc(N3CCCCCC3)c(C#N)c3c4c(nc(c23)N1)N(c1ccc2ccccc2c1)C(=O)C4 | x | x | x | n | x | x
COc1cc(CNc2ccc3[nH]c(=O)[nH]c3c2)ccc1OCc1ccc(F)cc1 | x | x | x | n | n | x
O=C1CSC(=S)N1N=Cc1ccccc1O | x | x | x | n | x | n
CCCc1nc2oc3c(NCC4CCCO4)ncnc3c2c2c1COC(C)(C)C2 (centres undefined) | n | n | n | 35 | n | n
CC1(C)Cc2ccccc2C2=NNC(=O)C2=N1 | n | 69 | 52 | 53 | n | n
NC(CSC(c1ccccc1)(c1ccccc1)c1cccc2ccccc12)C(=O)O (centres undefined) | x | x | x | 35 | x | n
CCNC(=S)N/N=C1\C(=O)c2cccc3cccc1c23 | n | n | n | n | n | x
COC1=CC(=O)C=C(OC)C1=O | x | x | x | 66 | x | n
O=C(N/N=C/c1ccc(F)cc1)c1cc(-c2ccccn2)nc2ccccc12 | x | x | x | n | x | x
O=C(NCCC(=O)N1CCCC(C(F)(F)F)C1)c1ccc(Br)cc1 (centres undefined) | x | x | x | 36 | n | n
CCc1ccc(S(=O)(=O)NCCc2cn3ccccc3n2)s1 | n | n | n | 39 | n | n
COc1cc(NS(=O)(=O)c2ccc(NC(=O)c3ccc(F)cc3)cc2)ncn1 | x | x | x | n | n | n
COc1ccc(NC(=O)CSc2ccc(-c3cccnc3)nn2)c(OC)c1 | x | x | x | n | n | n
O=C(C1=C(O)C(=O)N(c2nc3ccc(Cl)cc3s2)C1c1ccco1)c1ccco1 (centres undefined) | x | x | x | 36 | x | n
O=C(O)[C@@H](c1ccccc1)N1Cc2ccccc2C1=O | n | n | n | 52 | n | n
O=C(N/N=C/c1ccc(-c2ccc(S(=O)(=O)Nc3ncccn3)cc2)o1)c1cc2ccccc2cc1O | 15 | n | n | n | x | n
CC(C)(C)c1nnc(N/N=C/c2cc(Br)ccc2O)n(N)c1=O | n | n | n | n | n | -49

Screens: PubChem, several laboratories
